ChEMBL document CHEMBL4406859, “Antitumor and antiviral activities of 4-substituted 1,2,3-triazolyl-2,3-dibenzyl-L-ascorbic acid derivatives” (Eur J Med Chem, 2019)
pEC50, pIC50: −log10 of the molar value. The source made the active and inactive calls. The rule behind the calls is not given here.

Key:
HFF = experiment: Cytotoxicity against human HFF cells assessed as reduction in cell viability incubated for 72 hrs by MTT assay; type: cell-based
Procedure, shortened: (§1)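 Cells (ATCC) grown in DMEM with 10 FBS, penicillin/streptomycin, 2 mM glutamine, 37 °C, 5 CO2. 5000 cells/well seeded; after 24 h, freshly prepared dilutions at five concentrations (0.01–100 μM) added for 72 h. MTT read-out; absorbance converted to percentage growth by NIH formulas. Two experiments in quadruplicate; IC50 by linear regression.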

HCT-116 = experiment: Antiproliferative activity against human HCT116cells assessed as reduction in cell viability incubated for 72 hrs by MTT assay; type: functional, cell-based; conditions: HCT-116, 72 h; procedure, shortened: as §1
Influenza B virus [1] = experiment: Antiviral activity against Influenza B virus (B/Ned/537/05) infected in dog MDCK cells assessed as reduction in virus-induced cytopathogenicity incubated for 7 days by microscopic analysis; type: functional, organism-based
Human adenovirus 2 = experiment: Antiviral activity against Human adenovirus 2 infected in human HELF cells assessed as reduction in virus-induced cytopathogenicity incubated for 7 days by microscopic analysis; type: functional, organism-based
Influenza B virus [2] = experiment: Antiviral activity against Influenza B virus (B/Ned/537/05) infected in dog MDCK cells assessed as reduction in virus-induced cytopathogenicity incubated for 7 days by MTS assay; type: functional, organism-based
Influenza A virus [3] = experiment: Antiviral activity against Influenza A virus (A/Ned/378/05(H1N1)) infected in dog MDCK cells assessed as reduction in virus-induced cytopathogenicity incubated for 7 days by microscopic analysis; type: functional, organism-based
Reovirus sp. = experiment: Antiviral activity against Reovirus infected in vero cells assessed as reduction in virus-induced cytopathogenicity incubated for 7 days by microscopic analysis; type: functional, organism-based
Influenza A virus [4] = experiment: Antiviral activity against Influenza A virus (A/Ned/378/05(H1N1)) infected in dog MDCK cells assessed as reduction in virus-induced cytopathogenicity incubated for 7 days by MTS assay; type: functional, organism-based
Human alphaherpesvirus 3 [5] = experiment: Antiviral activity against thymidine kinase deficient Varicella zoster virus infected in human HELF cells assessed as reduction in virus-induced cytopathogenicity incubated for 7 days by Giemsa staining based microscopic analysis; type: functional, organism-based; conditions: Human alphaherpesvirus 3, HELF, 168 h
HepG2 = experiment: Antiproliferative activity against human HepG2 cells assessed as reduction in cell viability incubated for 72 hrs by MTT assay; type: functional, cell-based; conditions: HepG2, 72 h; procedure, shortened: as §1
Cytomegalovirus [6] = experiment: Antiviral activity against Cytomegalovirus AD169 infected in human HELF cells assessed as reduction in virus-induced cytopathogenicity incubated for 7 days by Giemsa staining based microscopic analysis; type: functional, organism-based; conditions: Human betaherpesvirus 5, AD169, HELF, 168 h
Procedure, shortened: (§2)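 Confluent HEL fibroblasts infected with CMV (Davis or AD-169) at 100 PFU/well for 2 h. Residual virus removed, then medium with graded compound concentrations added (duplicate). Incubated 7 days at 37 °C. Cytopathogenicity scored microscopically after ethanol fixation and Giemsa staining. EC50 read from plots of % cytopathogenicity versus concentration.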

MCF7 = experiment: Antiproliferative activity against human MCF7 cells assessed as reduction in cell viability incubated for 72 hrs by MTT assay; type: functional, cell-based; conditions: MCF7, 72 h; procedure, shortened: as §1
[7] = Cytotoxicity against human HELF cells assessed as minimum cytotoxic concentration by observing alteration in cell morphology incubated for 3 days by microscopic analysis; type: cell-based; conditions: for MCC at 72 h: HELF cells; for MCC: 72 h
Procedure, shortened: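 Read-out is the minimum cytotoxic concentration (MCC): the lowest compound concentration giving a microscopically detectable change in cell morphology. Measured on confluent human embryonic lung (HEL) fibroblast cultures exposed to a range of compound concentrations.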

Human alphaherpesvirus 1 [8] = experiment: Antiviral activity against Herpes simplex virus 1 KOS infected in human HELF cells assessed as reduction in virus-induced cytopathogenicity incubated for 7 days by microscopic analysis; type: functional, organism-based; conditions: strain KOS
Sindbis virus = experiment: Antiviral activity against Sindbis virus infected in vero cells assessed as reduction in virus-induced cytopathogenicity incubated for 7 days by microscopic analysis; type: functional, organism-based
A549 = experiment: Antiproliferative activity against human A549 cells assessed as reduction in cell viability incubated for 72 hrs by MTT assay; type: functional, cell-based; conditions: A549, 72 h; procedure, shortened: as §1
Human alphaherpesvirus 3 [9] = experiment: Antiviral activity against thymidine kinase positive Varicella zoster virus infected in human HELF cells assessed as reduction in virus-induced cytopathogenicity incubated for 7 days by Giemsa staining based microscopic analysis; type: functional, organism-based; conditions: Human alphaherpesvirus 3, HELF, 168 h
SW-620 = experiment: Antiproliferative activity against human SW620 cells assessed as reduction in cell viability incubated for 72 hrs by MTT assay; type: functional, cell-based; conditions: SW-620, 72 h; procedure, shortened: as §1
Human alphaherpesvirus 1 [10] = experiment: Antiviral activity against Herpes simplex virus 1 TK-KOS-ACV infected in human HELF cells assessed as reduction in virus-induced cytopathogenicity incubated for 7 days by microscopic analysis; type: functional, organism-based; conditions: for pEC50: Human alphaherpesvirus 1, TK-KOS-ACV, 168 h
Cytomegalovirus [11] = experiment: Antiviral activity against Cytomegalovirus Davis infected in human HELF cells assessed as reduction in virus-induced cytopathogenicity incubated for 7 days by Giemsa staining based microscopic analysis; type: functional, organism-based; conditions: Human betaherpesvirus 5, Davis, 168 h; procedure, shortened: as §2
Human coronavirus 229E = experiment: Antiviral activity against Human coronavirus 229E infected in human HELF cells assessed as reduction in virus-induced cytopathogenicity incubated for 7 days by microscopic analysis; type: functional, organism-based
CFPAC-1 = experiment: Antiproliferative activity against human CFPAC-1 cells assessed as reduction in cell viability incubated for 72 hrs by MTT assay; type: functional, cell-based; conditions: Homo sapiens, CFPAC-1, 72 h; read-out: IC50; procedure, shortened: as §1
HeLa = experiment: Antiproliferative activity against human HeLa cells assessed as reduction in cell viability incubated for 72 hrs by MTT assay; type: functional, cell-based; procedure, shortened: as §1
Coxsackievirus B4 = experiment: Antiviral activity against Human coxsackievirus B4 infected in vero cells assessed as reduction in virus-induced cytopathogenicity incubated for 7 days by microscopic analysis; type: functional, organism-based
Human alphaherpesvirus 2 = experiment: Antiviral activity against Herpes simplex virus 2 G infected in human HELF cells assessed as reduction in virus-induced cytopathogenicity incubated for 7 days by microscopic analysis; type: functional, organism-based; conditions: for pEC50: Human alphaherpesvirus 2, G, 168 h
Influenza A virus H3N2 [12] = experiment: Antiviral activity against Influenza A virus (A/HK/7/87(H3N2)) infected in dog MDCK cells assessed as reduction in virus-induced cytopathogenicity incubated for 7 days by MTS assay; type: functional, organism-based; conditions: A/Hong Kong/7/1987(H3N2)
Influenza A virus H3N2 [13] = experiment: Antiviral activity against Influenza A virus (A/HK/7/87(H3N2)) infected in dog MDCK cells assessed as reduction in virus-induced cytopathogenicity incubated for 7 days by microscopic analysis; type: functional, organism-based; conditions: A/Hong Kong/7/1987(H3N2)
[14] = Cytotoxicity against human HELF cells assessed as reduction in cell viability incubated for 3 days by coulter counter method; type: cell-based; conditions: 72 h
Procedure, shortened: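 HEL cells seeded at 5 x 10^3/well and allowed to proliferate 24 h, then exposed to graded compound concentrations for 3 days at 37 °C. Cell number counted with a Coulter counter.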

Structure (SMILES) | pIC50 (HFF) | pIC50 (HCT-116) | Activity (Influenza B virus [1]) | Activity (Human adenovirus 2) | Activity (Influenza B virus [2]) | Activity (Influenza A virus [3]) | Activity (Reovirus sp.) | Activity (Influenza A virus [4]) | pEC50 (Human alphaherpesvirus 3 [5]) | pIC50 (HepG2) | pEC50 (Cytomegalovirus [6]) | pIC50 (MCF7) | MCC at 72 h [7] | Activity (Human alphaherpesvirus 1 [8]) | Activity (Sindbis virus) | pEC50 (Human alphaherpesvirus 3 [9]) | pIC50 (SW-620) | Activity (Human alphaherpesvirus 1 [10]) | pEC50 (Cytomegalovirus [11]) | Activity (Human coronavirus 229E) | also measured
CC(C)(C)c1cn(C[C@H](O)[C@H]2OC(=O)C(OCc3ccccc3)=C2OCc2ccccc2)nn1 | 4.88 | 4.55 | inactive | inactive | inactive | inactive | inactive | inactive | < 4.70 | 4.53 | 4.35 | 6.14 | 100 µM | inactive | inactive | 4.31 | 4.45 | inactive | < 4.70 | inactive | pIC50 (A549): 4.47; pIC50 (CFPAC-1): 4.26; pIC50 (HeLa): 4.74; Activity (Coxsackievirus B4): inactive; Activity (Human alphaherpesvirus 2): inactive; Activity (Influenza A virus H3N2 [12]): inactive; Activity (Influenza A virus H3N2 [13]): inactive
O=c1[nH]c(=O)n([C@H]2C[C@H](O)[C@@H](CO)O2)cc1/C=C/Br [BRIVUDINE] | – | – | – | – | – | – | – | – | 8.18 | – | – | – | – | – | – | 4.73 | – | – | – | – | CC50 [14]: 179 µM; MCC [7]: 250 to 300 µM; pEC50 (Human alphaherpesvirus 2): < 3.60
Cc1ccc(-c2cn(C/C=C3\OC(=O)C(OCc4ccccc4)=C3OCc3ccccc3)nn2)cc1 | < 4.00 | < 4.00 | inactive | inactive | inactive | inactive | inactive | inactive | 4.56 | < 4.00 | 5.05 | < 4.00 | 20 µM | inactive | inactive | < 5.40 | < 4.00 | inactive | 5.25 | inactive | CC50 [14]: > 100 µM; pIC50 (A549): < 4.00; pIC50 (CFPAC-1): < 4.00; pIC50 (HeLa): 5.13; Activity (Coxsackievirus B4): inactive; Activity (Human alphaherpesvirus 2): inactive; Activity (Influenza A virus H3N2 [12]): inactive; Activity (Influenza A virus H3N2 [13]): inactive
Nc1ccn(C[C@@H](CO)OCP(=O)(O)O)c(=O)n1 [CIDOFOVIR] | – | – | – | – | – | – | – | – | – | – | 6.37 | – | – | – | – | – | – | – | 6.19 | – | CC50 [14]: 214 µM; MCC [7]: 250 to 300 µM; pEC50 (Human alphaherpesvirus 1 [10]): 5.35; pEC50 (Human alphaherpesvirus 2): 5.28
Nc1nc(O)c2ncn(COC(CO)CO)c2n1 [GANCICLOVIR] | – | – | – | – | – | – | – | – | – | – | 5.50 | – | > 350 µM | – | – | – | – | – | 5.64 | – | CC50 [14]: > 350 µM; pEC50 (Human alphaherpesvirus 2): 6.52
O=C1O/C(=C\Cn2cc(CCO)nn2)C(OCc2ccccc2)=C1OCc1ccccc1 | 4.59 | 4.55 | inactive | inactive | inactive | inactive | inactive | inactive | 4.11 | 4.41 | < 4.00 | 4.43 | > 100 µM | inactive | inactive | < 4.00 | 4.38 | inactive | < 4.00 | inactive | pIC50 (A549): < 4.00; pIC50 (CFPAC-1): 4.36; pIC50 (HeLa): 4.55; Activity (Coxsackievirus B4): inactive; Activity (Human alphaherpesvirus 2): inactive; Activity (Influenza A virus H3N2 [12]): inactive; Activity (Influenza A virus H3N2 [13]): inactive
C[Si](C)(C)c1cn(C[C@H](O)[C@H]2OC(=O)C(OCc3ccccc3)=C2OCc2ccccc2)nn1 | 4.70 | 4.50 | inactive | inactive | inactive | inactive | inactive | inactive | < 4.70 | 4.62 | < 4.00 | 4.92 | 100 µM | inactive | inactive | < 4.70 | 4.25 | inactive | 4.92 | inactive | CC50 [14]: 22.3 µM; pIC50 (CFPAC-1): 4.28; pIC50 (HeLa): 4.65; Activity (Coxsackievirus B4): inactive; Activity (Human alphaherpesvirus 2): inactive; Activity (Influenza A virus H3N2 [12]): inactive; Activity (Influenza A virus H3N2 [13]): inactive
O=C1O[C@H]([C@@H](O)Cn2cc(C3CC3)nn2)C(OCc2ccccc2)=C1OCc1ccccc1 | 4.61 | 4.52 | inactive | inactive | inactive | inactive | inactive | inactive | < 4.00 | 4.42 | 4.35 | 4.59 | 100 µM | inactive | inactive | < 4.00 | 4.27 | inactive | < 4.70 | inactive | pIC50 (A549): 4.36; pIC50 (CFPAC-1): 4.32; pIC50 (HeLa): 4.58; Activity (Coxsackievirus B4): inactive; Activity (Human alphaherpesvirus 2): inactive; Activity (Influenza A virus H3N2 [12]): inactive; Activity (Influenza A virus H3N2 [13]): inactive
CCCCc1cn(C[C@H](O)[C@H]2OC(=O)C(OCc3ccccc3)=C2OCc2ccccc2)nn1 | 4.58 | 4.98 | inactive | inactive | inactive | inactive | inactive | inactive | < 4.70 | 4.48 | < 4.70 | 5.10 | 20 µM | inactive | inactive | 5.14 | 4.32 | inactive | < 5.40 | inactive | pIC50 (A549): 4.54; pIC50 (CFPAC-1): 4.14; pIC50 (HeLa): 4.74; Activity (Coxsackievirus B4): inactive; Activity (Human alphaherpesvirus 2): inactive; Activity (Influenza A virus H3N2 [12]): inactive; Activity (Influenza A virus H3N2 [13]): inactive
Nc1nc2c(ncn2COCCO)c(=O)[nH]1 [ACYCLOVIR] | – | – | – | – | – | – | – | – | – | – | – | – | – | – | – | – | – | – | – | – | CC50 [14]: > 440 µM; pEC50 (Human adenovirus 2; Human mastadenovirus C, 168 h): 5.24; MCC [7]: 250 to 440 µM; pEC50 (Human alphaherpesvirus 1 [10]): 4.77; pEC50 (Human alphaherpesvirus 2): 5.70
